Results from ChEMBL document CHEMBL3351247 (J Med Chem, 2014).
The source made the active and inactive calls. The rule behind the calls is not given here.

Experiments:
Mu-type opioid receptor = Mu-type opioid receptor (Homo sapiens, UniProt P35372); test: Agonist activity at human MOR expressed in CHO cells assessed as inhibition of forskolin-induced cAMP accumulation after 30 mins by luminescence assay; format: functional, cell-based
In short: (§1)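 CHO cells stably expressing KOR or MOR, plated at 10 000 cells/well and incubated overnight at 37 °C. Compounds given as 10-point serial dilutions (1% DMSO final) with 20 μM forskolin final in HBSS/10 mM HEPES. Incubation 30 min at 37 °C, then detection reagents overnight at room temperature. HitHunter cAMP luminescence read-out; data normalized to vehicle and forskolin-only controls, nonlinear regression.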

Rattus norvegicus [1] = test: Toxicity in Sprague-Dawley rat assessed as inactive lever pressing during reinstatement period at 0.3 mg/kg, ip; format: organism-based; parameters: dose 0.3 mg/kg, route intraperitoneal; settings: in vivo
In short: (§2)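 Male Sprague-Dawley rats (300–350 g) trained to IV cocaine self-administration (0.5 mg/kg/infusion) on FR5 in 2 h daily sessions, then extinction with saline-heparin and cocaine-prime (20 mg/kg) reinstatement. Agonist given ip in DMSO:Tween 80:water 2:1:7 10 min before prime.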

Rattus norvegicus [2] = test: Toxicity in Sprague-Dawley rat assessed as inactive lever pressing during extinction period at 0.3 mg/kg, ip; format: organism-based; parameters: dose 0.3 mg/kg, route intraperitoneal; settings: in vivo; in short: as §2
Rattus norvegicus [3] = test: Toxicity in Sprague-Dawley rat assessed as inactive lever pressing during reinstatement period at 1 mg/kg, ip; format: organism-based; parameters: dose 1 mg/kg, route intraperitoneal; settings: in vivo; in short: as §2
Rattus norvegicus [4] = test: Inhibition of cocaine-prime-induced reinstatement in Sprague-Dawley rat at 0.3 to 1 mg/kg, ip administered 10 mins prior to cocaine challenge relative to vehicle-treated control; format: functional, organism-based
In short: (§3)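 Male Sprague-Dawley rats (300–350 g) self-administered IV cocaine (0.5 mg/kg/infusion, jugular cannula) in daily 2 h sessions on FR5 until stable (<20% variation over 3 days). Extinction with saline-heparin and no light cue until responses fell below 20% of baseline. Agonist given ip in DMSO:Tween 80:water 2:1:7 10 min before a cocaine prime (20 mg/kg). Active lever presses recorded.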

Rattus norvegicus [5] = test: Toxicity in Sprague-Dawley rat assessed as inactive lever pressing during self administration period at 1 mg/kg, ip; format: organism-based; parameters: dose 1 mg/kg, route intraperitoneal; settings: in vivo; in short: as §2
Rattus norvegicus [6] = test: Toxicity in Sprague-Dawley rat assessed as inactive lever pressing during extinction period at 1 mg/kg, ip; format: organism-based; parameters: dose 1 mg/kg, route intraperitoneal; settings: in vivo; in short: as §2
Rattus norvegicus [7] = test: Toxicity in Sprague-Dawley rat assessed as inactive lever pressing during self administration period at 0.3 mg/kg, ip; format: organism-based; parameters: dose 0.3 mg/kg, route intraperitoneal; settings: in vivo; in short: as §2
[8] = target: Kappa-type opioid receptor (Homo sapiens, UniProt P41145); test: Agonist activity at human KOR expressed in CHO cells assessed as inhibition of forskolin-induced cAMP accumulation after 30 mins by luminescence assay; format: functional, cell-based; in short: as §1
Rattus norvegicus [9] = test: Inhibition of cocaine-prime-induced reinstatement in Sprague-Dawley rat at 0.1 to 0.3 mg/kg, ip administered 10 mins prior to cocaine challenge relative to vehicle-treated control; format: functional, organism-based; in short: as §3
Rattus norvegicus [10] = test: Inhibition of cocaine-prime-induced reinstatement in Sprague-Dawley rat at 1 mg/kg, ip administered 10 mins prior to cocaine challenge relative to vehicle-treated control; format: functional, organism-based; parameters: dose 1 mg/kg; in short: as §3

Kappa-type opioid receptor, sequence (P41145 whole entry): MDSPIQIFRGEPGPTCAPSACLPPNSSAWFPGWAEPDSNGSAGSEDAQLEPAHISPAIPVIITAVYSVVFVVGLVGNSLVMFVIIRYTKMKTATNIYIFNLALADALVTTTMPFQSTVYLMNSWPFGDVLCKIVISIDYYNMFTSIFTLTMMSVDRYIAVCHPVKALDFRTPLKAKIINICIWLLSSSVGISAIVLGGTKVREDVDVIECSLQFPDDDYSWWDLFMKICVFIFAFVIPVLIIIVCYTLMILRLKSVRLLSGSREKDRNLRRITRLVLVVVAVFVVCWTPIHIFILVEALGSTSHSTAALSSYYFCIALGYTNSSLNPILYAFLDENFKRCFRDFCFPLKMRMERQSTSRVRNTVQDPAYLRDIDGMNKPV
Mu-type opioid receptor, sequence (P35372 whole entry): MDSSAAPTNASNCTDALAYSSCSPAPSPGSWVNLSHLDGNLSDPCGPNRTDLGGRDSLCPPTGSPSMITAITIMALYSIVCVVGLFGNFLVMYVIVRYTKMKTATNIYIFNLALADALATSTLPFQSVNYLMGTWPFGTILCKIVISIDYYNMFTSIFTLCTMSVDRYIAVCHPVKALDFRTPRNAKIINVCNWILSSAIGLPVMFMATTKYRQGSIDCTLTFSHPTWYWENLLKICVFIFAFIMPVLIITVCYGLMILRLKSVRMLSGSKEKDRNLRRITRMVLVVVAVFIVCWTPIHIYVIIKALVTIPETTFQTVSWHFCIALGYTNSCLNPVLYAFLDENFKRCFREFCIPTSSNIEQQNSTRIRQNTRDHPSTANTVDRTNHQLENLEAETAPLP

Compound | EC50 (Mu-type opioid receptor) [nM] | Activity (Rattus norvegicus [1]) | Activity (Rattus norvegicus [2]) | Activity (Rattus norvegicus [3]) | inhibition (Rattus norvegicus [4]) | Activity (Rattus norvegicus [5]) | Activity (Rattus norvegicus [6]) | Activity (Rattus norvegicus [7]) | EC50 [8] [nM] | Emax [8] [%] | inhibition (Rattus norvegicus [9]) | inhibition (Rattus norvegicus [10])
COC(=O)[C@@H]1C[C@H](OC(C)=O)C(=O)[C@H]2[C@@]1(C)CC[C@H]1C(=O)O[C@H](c3ccoc3Br)C[C@]21C | ≥ 10000 | Non-toxic | Non-toxic | Non-toxic | Active | Non-toxic | Non-toxic | Non-toxic | – | – | – | –
C#Cc1occc1[C@@H]1C[C@]2(C)[C@H]3C(=O)[C@@H](OC(C)=O)C[C@@H](C(=O)OC)[C@]3(C)CC[C@H]2C(=O)O1 | ≥ 10000 | Non-toxic | Non-toxic | Non-toxic | – | Non-toxic | Non-toxic | Non-toxic | 0.019 | 100 | Active | –
COC(=O)[C@@H]1C[C@H](OC(C)=O)C(=O)[C@H]2[C@@]1(C)CC[C@H]1C(=O)O[C@H](c3ccoc3C)C[C@]21C | ≥ 10000 | Non-toxic | Non-toxic | Non-toxic | – | Non-toxic | Non-toxic | Non-toxic | 0.41 | 100 | – | inactive
